# Experimental data: ChEMBL document CHEMBL3044618, “Repellent constituents of essential oil of Cymbopogon distans aerial parts against two stored-product insects” (2011)
# What was measured:
# Assay type in all cases: functional
# Tribolium castaneum [1] = assay: Insecticidal activity against adult Tribolium castaneum (red flour beetle) assessed as repellent activity at 1.6 nL/cm2 after 4 hr
# How it was run: (§1)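 Adult T. castaneum, about 2 weeks old, reared on wheat flour plus yeast (10:1, w/w) in the dark at 28–30 °C and 70–80% RH. In Fluon-coated 9 cm dishes, half of a 9 cm filter paper received 500 μL of acetone solution and the other half received acetone, then both were air-dried. Insects on each half were counted at 2 and 4 h. Percent repellency was computed from the counts. Five replicates, three runs.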
# [2] = tested on: Liposcelis bostrychophila; assay: Insecticidal activity against adult Liposcelis bostrychophila (booklice) assessed as repellent activity at 13 nL/cm2 after 2 hr
# How it was run: (§2)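 Adult booklice, about 2 weeks old, from dark cultures at 28–30 °C and 70–80% RH on milk powder/active yeast/flour (1:1:1). Half of a 6 cm filter paper received 150 μL of sample in acetone; the other half received acetone; both were air-dried. Papers were placed in Fluon-coated 6 cm Petri dishes. Insects on each half were counted at 2 and 4 h. PR = (Nc−Nt)/(Nc+Nt)×100. Five replicates, repeated three times.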
# [3] = tested on: Liposcelis bostrychophila; assay: Insecticidal activity against adult Liposcelis bostrychophila (booklice) assessed as repellent activity at 1.6 nL/cm2 after 2 hr; how it was run: as §2
# [4] = tested on: Liposcelis bostrychophila; assay: Insecticidal activity against adult Liposcelis bostrychophila (booklice) assessed as repellent activity at 26 nL/cm2 after 2 hr; how it was run: as §2
# [5] = tested on: Liposcelis bostrychophila; assay: Insecticidal activity against adult Liposcelis bostrychophila (booklice) assessed as repellent activity at 26 nL/cm2 after 4 hr; how it was run: as §2
# Tribolium castaneum [6] = assay: Insecticidal activity against adult Tribolium castaneum (red flour beetle) assessed as repellent activity at 0.016 nL/cm2 after 4 hr; how it was run: as §1
# [7] = tested on: Liposcelis bostrychophila; assay: Insecticidal activity against adult Liposcelis bostrychophila (booklice) assessed as repellent activity at 13 nL/cm2 after 4 hr; how it was run: as §2
# Tribolium castaneum [8] = assay: Insecticidal activity against adult Tribolium castaneum (red flour beetle) assessed as repellent activity at 0.016 nL/cm2 after 2 hr; how it was run: as §1
# Tribolium castaneum [9] = assay: Insecticidal activity against adult Tribolium castaneum (red flour beetle) assessed as repellent activity at 16 nL/cm2 after 2 hr; how it was run: as §1
# Tribolium castaneum [10] = assay: Insecticidal activity against adult Tribolium castaneum (red flour beetle) assessed as repellent activity at 16 nL/cm2 after 4 hr; how it was run: as §1
# Tribolium castaneum [11] = assay: Insecticidal activity against adult Tribolium castaneum (red flour beetle) assessed as repellent activity at 0.0016 nL/cm2 after 2 hr; how it was run: as §1
# [12] = tested on: Liposcelis bostrychophila; assay: Insecticidal activity against adult Liposcelis bostrychophila (booklice) assessed as repellent activity at 6.4 nL/cm2 after 2 hr; how it was run: as §2
# [13] = tested on: Liposcelis bostrychophila; assay: Insecticidal activity against adult Liposcelis bostrychophila (booklice) assessed as repellent activity at 3.2 nL/cm2 after 4 hr; how it was run: as §2
# Tribolium castaneum [14] = assay: Insecticidal activity against adult Tribolium castaneum (red flour beetle) assessed as repellent activity at 0.16 nL/cm2 after 4 hr; how it was run: as §1
# Tribolium castaneum [15] = assay: Insecticidal activity against adult Tribolium castaneum (red flour beetle) assessed as repellent activity at 0.0016 nL/cm2 after 4 hr; how it was run: as §1
# [16] = tested on: Liposcelis bostrychophila; assay: Insecticidal activity against adult Liposcelis bostrychophila (booklice) assessed as repellent activity at 1.6 nL/cm2 after 4 hr; how it was run: as §2
# [17] = tested on: Liposcelis bostrychophila; assay: Insecticidal activity against adult Liposcelis bostrychophila (booklice) assessed as repellent activity at 3.2 nL/cm2 after 2 hr; how it was run: as §2
# Tribolium castaneum [18] = assay: Insecticidal activity against adult Tribolium castaneum (red flour beetle) assessed as repellent activity at 0.16 nL/cm2 after 2 hr; how it was run: as §1
# Tribolium castaneum [19] = assay: Insecticidal activity against adult Tribolium castaneum (red flour beetle) assessed as repellent activity at 1.6 nL/cm2 after 2 hr; how it was run: as §1
# [20] = tested on: Liposcelis bostrychophila; assay: Insecticidal activity against adult Liposcelis bostrychophila (booklice) assessed as repellent activity at 6.4 nL/cm2 after 4 hr; how it was run: as §2
SMILES,Repellency (Tribolium castaneum [1]) [%],Repellency [2] [%],Repellency [3] [%],Repellency [4] [%],Repellency [5] [%],Repellency (Tribolium castaneum [6]) [%],Repellency [7] [%],Repellency (Tribolium castaneum [8]) [%],Repellency (Tribolium castaneum [9]) [%],Repellency (Tribolium castaneum [10]) [%],Repellency (Tribolium castaneum [11]) [%],Repellency [12] [%],Repellency [13] [%],Repellency (Tribolium castaneum [14]) [%],Repellency (Tribolium castaneum [15]) [%],Repellency [16] [%],Repellency [17] [%],Repellency (Tribolium castaneum [18]) [%],Repellency (Tribolium castaneum [19]) [%],Repellency [20] [%]
CC(C)=CCC[C@@H](C)CCO [(+)-CITRONELLOL],75,66,28,96,82,48,76,44,88,96,40,66,44,66,36,32,52,64,82.5,64
CC(C)=CCC[C@@H](C)CC=O [CITRONELLAL],-16,-10,-10,36,34,-16,4,4,16,-4,-20,20,12,6,0,-10,-4,10,-12,6
C=C(C)[C@H]1CC=C(C)CC1 [D-LIMONENE],-44,-4,-6,36,40,-36,30,-36,20,-4,20,-20,-22,8,12,-4,-10,2,-22,-18
CCN(CC)C(=O)c1cccc(C)c1 [DIETHYLTOLUAMIDE],-12,100,46,96,94,-4,94,0,92,90,-34,84,64,-16,-46,42,82,0,6,92
CC(C)=CCC/C(C)=C/CO [GERANIOL],60,95,42,86,92,-10,82.5,-12,96,86,-10,90,74,14,-14,44,84,14,58,96
